Test results reported in ChEMBL document CHEMBL4765418, “Discovery of novel quinazolinone derivatives as potential anti-HBV and anti-HCC agents” (Eur J Med Chem, 2020).

Columns and labels:
[1] = Cytotoxicity against human HepG2 2.2.15 cells assessed as reduction in cell viability measured after 72 hrs by MTT assay; format: cell-based
Procedure, shortened: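 HepG2 2.2.15 cells (HBV-producing; grown in DMEM with 10% FBS, penicillin/streptomycin and 0.38 mg/mL G418) seeded in 96-well plates and grown 24 h, then treated 72 h with compounds. Viability read by MTT absorbance at 490 nm relative to untreated cells. CC50 is the dose causing 50% cell death.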

[2] = tested on: HepG2; assay: Antiproliferative activity against human HepG2 cells assessed as inhibition of cell proliferation after 72 hrs by MTT assay; format: functional, cell-based; conditions: HepG2, 72 h
Procedure, shortened: (§1)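 Cells seeded in 96-well plates and grown 24 h to reach exponential growth, then exposed to test compounds in culture medium for 72 h. Viability read by MTT absorbance at 490 nm relative to untreated cells. IC50 is the concentration giving 50% inhibition of proliferation.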

[3] = tested on: Hepatitis B virus; assay: (§2) Antiviral activity against HBV infected in human HepG2.2.15 cells assessed as inhibition of DNA replication at 0.8 uM supplemented with fresh medium containing compound every 2 days for 6 days by RT-PCR analysis relative to control; format: functional; conditions: HepG2 2.2.15, 144 h, time 6 day
Procedure, shortened: (§3)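 HepG2 2.2.15 cells (2×10^5/well, 24-well) left 24 h to recover from trypsinization, then given fresh medium with compound (single-point screen at 0.8 μM), renewed every 2 days for 6 days. Intracellular HBV DNA extracted and quantified by real-time PCR. IC50 is the dose giving 50% inhibition of DNA replication, taken from dose–response.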

[4] = tested on: Hepatitis B virus; assay: Antiviral activity against HBV infected in human HepG2.2.15 cells assessed as inhibition of DNA replication supplemented with fresh medium containing compound every 2 days for 6 days by RT-PCR analysis; format: functional, organism-based; conditions: HepG2 2.2.15; procedure, shortened: as §3
[5] = Selectivity index, ratio of CC50 for human HepG2 2.2.15 cells to IC50 for antiviral activity against HBV infected in human HepG2.2.15 cells assessed as inhibition of DNA replication; format: toxicity, cell-based; conditions: read-out: Ratio CC50/IC50
[6] = tested on: Hepatitis B virus; assay: (§4) Antiviral activity against HBV infected in human HepG2.2.15 cells assessed as inhibition of DNA replication at 10 uM supplemented with fresh medium containing compound every 2 days for 6 days by RT-PCR analysis relative to control; format: functional; conditions: HepG2 2.2.15, 144 h, time 6 day
[7] = tested on: Hepatitis B virus; assay: as §4, with “against lamivudine and entecavir-resistant” for “against”, “HBV harboring rtL180 M/rtM204V/rtT184L mutant” for “HBV”; format: functional; conditions: HepG2 2.2.15, 144 h, time 6 day
[8] = tested on: SK-HEP1; assay: Antiproliferative activity against human SK-HEP1 cells assessed as inhibition of cell proliferation after 72 hrs by MTT assay; format: functional, cell-based; conditions: SK-HEP1, 72 h; procedure, shortened: as §1
[9] = tested on: Huh-7; assay: Antiproliferative activity against human Huh-7 cells assessed as inhibition of cell proliferation after 72 hrs by MTT assay; format: functional, cell-based; conditions: Huh-7, 72 h; procedure, shortened: as §1
[10] = tested on: Hepatitis B virus; assay: as §2, with “against lamivudine and entecavir-resistant” for “against”, “HBV harboring rtL180 M/rtM204V/rtT184L mutant” for “HBV”, “100” for “0.8”; format: functional; conditions: HepG2 2.2.15, 144 h, time 6 day
[11] = tested on: Hepatitis B virus; assay: Antiviral activity against HBV infected in human HepG2.2.15 cells assessed as inhibition of HBsAg production supplemented with fresh medium containing compound every 3 days for 6 days by EIA relative to control; format: functional, HepG2 2.2.15; conditions: time 6 day
[12] = tested on: Hepatitis B virus; assay: Antiviral activity against HBV infected in human HepG2.2.15 cells assessed as inhibition of DNA replication at 100 uM supplemented with fresh medium containing compound every 2 days for 6 days by RT-PCR analysis relative to control; format: functional; conditions: HepG2 2.2.15, 144 h, time 6 day

Structure (SMILES)	CC50 at 72 h [1] [µM]	IC50 [2] [µM]	inhibition at 0.8 µM [3] [%]	IC50 [4] [nM]	selectivity ratio [5]	other results
CN(C)CCCOc1ccc2nc(SCc3ccccc3)n(Cc3ccccc3)c(=O)c2c1	> 10	> 20	42.8			
CN(C)CCOc1ccc2nc(SCc3ccccc3)n(Cc3ccco3)c(=O)c2c1	> 10	17.5	21.7			
CN(C)CCOc1ccc2nc(SCc3ccccc3)n(Cc3ccccc3)c(=O)c2c1	> 10	> 20	65.5	680	> 14.7	
CCN(CC)CCOc1ccc2nc(SCc3ccccc3OC)n(Cc3ccccc3)c(=O)c2c1	> 10	> 20	9.8			
CN(C)CCOc1ccc2nc(SCc3ccccc3)n(Cc3cccs3)c(=O)c2c1	> 10		53.6	770	> 13	
COc1ccc(C(C)=O)cc1CSc1nc2ccc(OCCCN(C)C)cc2c(=O)n1Cc1ccco1	> 10	9.4	54.2	790	> 12.7	
C=C1[C@H](CO)[C@@H](O)C[C@@H]1n1cnc2c(=O)[nH]c(N)nc21 [ENTECAVIR]						inhibition at 10 µM [6]: 96.9%; inhibition at 10 µM [7]: 18.9%
COc1ccc(C(C)=O)cc1CSc1nc2ccc(OCCCN(C)C)cc2c(=O)n1Cc1cccs1	9.63	8.98	0.16			
COc1ccccc1CSc1nc2ccc(OCCCN(C)C)cc2c(=O)n1Cc1ccco1	8.38	6.76	34.4			
COc1ccccc1CSc1nc2ccc(OCCCN(C)C)cc2c(=O)n1Cc1ccccc1	> 10	11.8	3.66			
CNC(=O)c1cc(Oc2ccc(NC(=O)Nc3ccc(Cl)c(C(F)(F)F)c3)cc2)ccn1 [SORAFENIB]		7.67				IC50 [8]: 9.64 µM; IC50 [9]: 7.92 µM
Nc1ccn([C@@H]2CS[C@H](CO)O2)c(=O)n1 [LAMIVUDINE]	> 100		84.4	< 100	> 1000	inhibition at 100 µM [10]: 15.7%; inhibition (INH) [11]: 9.09%; inhibition at 100 µM [12]: 90%
